Measured values as given in PubChem BioAssay AID652202 (Vanderbilt Specialized Chemistry Center, 2013).
Calls of active or inactive are those of the source. No rule for the calls is given here.

Biological target: Metabotropic glutamate receptor 3 (Rattus norvegicus) (UniProt P31422)
Experiment: mGlu3 modulation of glutamate calcium response, selectivity assay for mGlu5 silent allosteric modulator project, cell-based, rat, TRex293, Galpha15, Fluo4 calcium (AID 652202)
Details: TRex293 rmGlu3+Galpha15, Fluo4 calcium mobilization
In short: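 System: Tetracycline-induced TRex293 cells expressing rat mGlu3 plus Galpha15 | Buffer or medium: HBSS/HEPES/probenecid buffer, pH 7.4 | Probe or stimulus: Glutamate, 10 nM–1 mM | Incubation: Fluo4-AM loading 60 min at 37 °C, glutamate added at 80 s | Detection: Fluo4 calcium fluorescence | Read-out: Modulation of glutamate concentration-response by compound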

Chain of Metabotropic glutamate receptor 3 (Rattus norvegicus) (P31422 whole entry, looked up): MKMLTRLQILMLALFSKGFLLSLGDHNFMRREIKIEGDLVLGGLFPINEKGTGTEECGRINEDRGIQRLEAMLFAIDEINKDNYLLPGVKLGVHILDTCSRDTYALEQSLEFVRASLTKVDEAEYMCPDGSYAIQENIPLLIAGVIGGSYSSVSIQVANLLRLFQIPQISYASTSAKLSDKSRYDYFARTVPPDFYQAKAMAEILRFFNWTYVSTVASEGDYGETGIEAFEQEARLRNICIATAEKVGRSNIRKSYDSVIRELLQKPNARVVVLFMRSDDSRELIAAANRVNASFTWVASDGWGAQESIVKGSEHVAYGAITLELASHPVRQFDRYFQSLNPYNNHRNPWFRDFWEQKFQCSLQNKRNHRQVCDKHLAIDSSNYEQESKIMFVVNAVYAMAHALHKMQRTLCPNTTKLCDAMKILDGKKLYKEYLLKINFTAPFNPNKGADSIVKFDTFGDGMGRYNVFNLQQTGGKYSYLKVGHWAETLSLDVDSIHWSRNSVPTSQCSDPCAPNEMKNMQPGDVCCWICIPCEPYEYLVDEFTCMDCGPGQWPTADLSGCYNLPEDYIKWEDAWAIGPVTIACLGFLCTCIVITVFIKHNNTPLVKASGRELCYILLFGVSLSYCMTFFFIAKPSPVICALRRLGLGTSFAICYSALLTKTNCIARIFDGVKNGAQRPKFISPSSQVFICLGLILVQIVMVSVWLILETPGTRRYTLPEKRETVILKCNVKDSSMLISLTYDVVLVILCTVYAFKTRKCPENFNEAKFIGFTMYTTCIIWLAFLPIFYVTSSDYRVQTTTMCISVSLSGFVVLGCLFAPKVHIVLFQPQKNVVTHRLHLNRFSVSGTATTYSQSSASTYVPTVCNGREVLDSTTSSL

glutamate EC50 in presence of 10 uM compound: inactive
SMILES: O=C(c1ccc(C#Cc2cccc(F)c2)cn1)N1CC2CC2C1 (stereo unspecified)
